The text below walks through data of ChEMBL document CHEMBL4680121, “Development of (4-methoxyphenyl)-1H-tetrazol-5-amine regioisomers as a new class of selective antitubercular agents” (Eur J Med Chem, 2020).

Where only a bound is given, the exact number is not on record here.

The subject of data set [1] is Mycobacterium tuberculosis. The experiment in a line: Antitubercular activity against Mycobacterium tuberculosis Spec.192 assessed as inhibition of microbial growth incubated for 1 week by MABA method. Format: functional. To be noted: Mycobacterium tuberculosis, 192, 168 h; time 1 weeks. An outline of the steps: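 Microplate Alamar Blue assay in Middlebrook 7H9 broth with 10% OADC. Inoculum from fresh LJ culture was adjusted to McFarland 1 and diluted 1:20. DMSO stocks were two-fold serially diluted to final 0.125–512 µg/ml, with growth and sterile controls. Plates ran 1 week at 37 °C, then Alamar blue was added for 24 h. MIC is the lowest concentration preventing the blue-to-pink change.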
On the technique in general: Alamar Blue is a resazurin reagent that responds to reducing activity.

A further data set relates to Escherichia coli. The experiment in a line: Antibacterial activity against Escherichia coli ATCC 25922 assessed as bacterial growth inhibition measured after 18 hrs by two-fold serial microdilution method. Format: functional. An outline of the steps: (§1)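 Two-fold serial broth microdilution in MH II medium following modified CLSI procedures. Compounds were dissolved in DMSO and diluted in medium to at most 1% solvent, tested from 0.03125 to 512 μg/ml. Final inoculum 10^6 CFU/ml. MIC was taken as the lowest concentration with no visible growth after 18 h at 35 °C.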
(In general: In broth dilution the organism is exposed to a series of concentrations in liquid medium.)

A further data set concerns Mycobacterium kansasii. The experiment in a line: Antibacterial activity against Mycobacterium kansasii assessed as inhibition of microbial growth incubated for 1 week by MABA method. Format: functional. As to conditions: 168 h, time 1 weeks. The method, boiled down: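 Microplate Alamar Blue assay using two-fold serial microdilution in Middlebrook 7H9 broth with 10% OADC, compounds 0.125–512 µg/ml from DMSO stocks. Inoculum came from fresh LJ culture, was adjusted to McFarland 1 and diluted 1:20. Plates were incubated 1 week at 37 °C, Alamar blue was added and plates were re-incubated 24 h. MIC was the lowest concentration preventing the blue-to-pink change. Each plate carried growth and sterile controls.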

The test system of data set [2] is Mycobacterium tuberculosis. Nature of the data set: Antitubercular activity against Mycobacterium tuberculosis H37Rv ATCC 25618 assessed as fractional inhibitory concentration index incubated for 14 days in presence of 1/2 x MIC rifampicin by MABA method. The data set is classed as functional. As to conditions: time 14 day. The method, boiled down:
(§2)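 Interaction analysis in Middlebrook 7H9 with 10% OADC. Combination MICs came from mixing the derivative (1 to 1/32 MIC) with the reference drug at 1/2 MIC, and the reverse, after 14 days at 37 °C with McFarland 1 inoculum. FICI was calculated from the combination MIC values and the MICs alone.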

For data set [3], the system named is Mycobacterium tuberculosis. Nature of the data set: Antitubercular activity against Mycobacterium tuberculosis Spec.192 assessed as fractional inhibitory concentration index in presence of 1/2 x MIC rifampicin incubated for 14 days by MABA method. To be noted: time 14 day. The data set is classed as functional. An outline of the steps:
as §2

In data set [4] the test system is Mycobacterium tuberculosis. The experiment in a line: Antitubercular activity against Mycobacterium tuberculosis Spec.192 assessed as fractional inhibitory concentration index in presence of 1/2 x MIC streptomycin incubated for 14 days by MABA method. The data set is classed as functional. To be noted: time 14 day. The method, boiled down:
as §2

The test system of data set [5] is Staphylococcus epidermidis. The experiment in a line: Antibacterial activity against Staphylococcus epidermidis ATCC 1457 assessed as bacterial growth inhibition measured after 18 hrs by two-fold serial microdilution method. Format: functional. An outline of the steps: as §1
A further data set deals with Staphylococcus aureus. The experiment in a line: Antibacterial activity against Staphylococcus aureus ATCC 6538 assessed as bacterial growth inhibition measured after 18 hrs by two-fold serial microdilution method. Format: functional. An outline of the steps:
as §1

A further data set has as its system Klebsiella pneumoniae. Nature of the data set: Antibacterial activity against Klebsiella pneumoniae ATCC 10031 assessed as bacterial growth inhibition measured after 18 hrs by two-fold serial microdilution method. The data set is classed as functional. The method, boiled down:
as §1

A further data set deals with Proteus vulgaris. Nature of the data set: Antibacterial activity against Proteus vulgaris NCTC 4635 assessed as bacterial growth inhibition measured after 18 hrs by two-fold serial microdilution method. The data set is classed as functional. The method, boiled down:
as §1

Data set [6] relates to HaCaT. Nature of the data set: Cytotoxicity against human HaCaT cells assessed as reduction in cell viability measured after 72 hrs by MTT assay. The data set is classed as cell-based. An outline of the steps:
(§3)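 MTT viability assay on cells grown in DMEM with 10% heat-inactivated FBS, penicillin/streptomycin and 20 mM HEPES at 37 °C/5% CO2. Cells were seeded at 1×10^4 per well and allowed to adhere for 24 h, then the medium was refreshed. Compounds were added at 20–140 μM for 72 h at 37 °C, followed by MTT (0.5 mg/mL in serum-free medium) for 4 h. Untreated cells served as control. IC50 is the concentration giving 50% growth inhibition versus control.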
(Formazan colour is commonly taken as a measure of viable cells.)

The next data set deals with Caco-2. Nature of the data set: Cytotoxicity against human Caco-2 cells assessed as LDH release at 100 uM incubated for 72 hrs by LDH assay. As to conditions: caco-2, 72 h. Format: cell-based. An outline of the steps:
(§4)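 LDH release measured with a kit after 72 h exposure to 100 μM compound. Cells were seeded at 1×10^4 per well in DMEM or EMEM with 2% FBS. Absorbance was read at 490 nm. Release (%) = (A sample − A low control)/(A high control − A low control) × 100, with the Triton X-100 (1%) control taken as 100% release. Values are mean ± SD of three independent experiments run in triplicate.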

Data set [7] has as its system HaCaT. Nature of the data set: Cytotoxicity against human HaCaT cells assessed as LDH release at 100 uM incubated for 72 hrs by LDH assay. The data set is classed as cell-based. An outline of the steps:
as §4

Data set [8] deals with Mycobacterium tuberculosis. Nature of the data set: Antitubercular activity against Mycobacterium tuberculosis H37Rv ATCC 25618 assessed as reduction in bacterial growth incubated for 14 days in presence of 1/2 x MIC rifampicin by MABA method. Format: functional. As to conditions: H37Rv ATCC 25618, 336 h, time 14 day. An outline of the steps:
(§5)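 Checkerboard-type combination in Middlebrook 7H9 with 10% OADC. The test derivative at 1 to 1/32 of its MIC alone was mixed with the reference drug fixed at 1/2 its MIC. 4 ml samples were inoculated with McFarland 1 suspension and incubated 14 days at 37 °C. MIC is the lowest derivative concentration in combination that inhibited growth in liquid medium.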

Data set [9] concerns Mycobacterium tuberculosis. The experiment in a line: Antitubercular activity against Mycobacterium tuberculosis H37Rv ATCC 25618 assessed as reduction in bacterial growth incubated for 14 days in presence of 1/2 x MIC ethambutol by MABA method. The data set is classed as functional. To be noted: H37Rv ATCC 25618, 336 h, time 14 day. The method, boiled down:
as §5

Data set [10] relates to Mycobacterium tuberculosis. The experiment in a line: Antitubercular activity against Mycobacterium tuberculosis Spec.192 assessed as reduction in bacterial growth incubated for 14 days in presence of 1/2 x MIC isoniazid by MABA method. The data set is classed as functional. To be noted: Mycobacterium tuberculosis, 192, 336 h; time 14 day. An outline of the steps:
as §5

Data set [11] concerns Mycobacterium tuberculosis. Nature of the data set: Antitubercular activity against Mycobacterium tuberculosis Spec.192 assessed as isoniazid MIC incubated for 14 days in presence of isoniazid by MABA method. Format: functional. As to conditions: Mycobacterium tuberculosis, 192, 336 h; time 14 day. The method, boiled down:
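In Middlebrook 7H9 with 10% OADC, the reference drug (INH, RMP, SM or EMB) at 1 to 1/32 of its MIC alone was mixed with the test derivative fixed at 1/2 its MIC. 4 ml samples were inoculated with McFarland 1 suspension and incubated 14 days at 37 °C. MIC is the lowest drug concentration in combination that inhibited growth.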

Data set [12] relates to HaCaT. Nature of the data set: Cytotoxicity against human HaCaT cells assessed as reduction in cell viability at 100 uM measured after 72 hrs by MTT assay. The data set is classed as cell-based. The method, boiled down:
as §3

In data set [13] the test system is Mycobacterium tuberculosis. Nature of the data set: Potentiation of streptomycin-induced antimycobacterial activity against Mycobacterium tuberculosis H37Rv ATCC 25618 assessed as fold decrease in streptomycin MIC at 1/2X MIC incubated for 14 days in presence of streptomycin by MABA method. Format: functional. As to conditions: time 14 day. The method, boiled down: (§6)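 Combination assay in Middlebrook 7H9 broth with 10% OADC. The reference drug (INH, RMP, SM or EMB) was varied from 1 to 1/32 of its MIC, and the test derivative was fixed at 1/2 its own MIC. Single-agent MICs were determined first by MABA. Inoculum was 1 McFarland, with 14 days of incubation at 37 °C. The endpoint was the lowest reference-drug concentration that inhibited growth.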

The subject of data set [14] is Mycobacterium tuberculosis. Nature of the data set: Potentiation of streptomycin-induced antimycobacterial activity against Mycobacterium tuberculosis Spec.192 assessed as fold decrease in streptomycin MIC at 1/2X MIC incubated for 14 days in presence of streptomycin by MABA method. The data set is classed as functional. To be noted: time 14 day. An outline of the steps: as §6

In general, MIC refers to the least concentration at which growth counts as inhibited. As usually defined, the IC50 is the point on the concentration scale where inhibition reaches its midpoint. Regarding `COc1ccc(-n2nnnc2Nc2cccc(Br)c2)cc1`, the MIC in [1] was 2 µg/mL; in the data set on Escherichia coli it was > 256 µg/mL; in the data set on Mycobacterium kansasii, 512 µg/mL; in [5], > 256 µg/mL; in the data set on Staphylococcus aureus, > 256 µg/mL; in the data set on Klebsiella pneumoniae it was > 256 µg/mL. The minimal inhibitory concentration (MIC) in the data set with Proteus vulgaris was > 256 µg/mL; in [8], 0.5 µg/mL; in data set [9], 0.5 µg/mL; in [10] it was 0.25 µg/mL; in [11] it was 0.5 µg/mL. Also, the “fractional inhibitory concentration index (FICI)” value in data set [2], in data set [3] and in data set [4] was 0.5 in each case. For the same compound, the IC50 with HaCaT [6] came out at 138 µM. Also, the figures for the Activity in the data set on Caco-2, in the data set on HaCaT [7] and in the data set on HaCaT [12] were < 17%, 4.88% and “Non-Toxic”, respectively. The “fold change (FC)” value in [13] and in data set [14] was 2 in each case.

In the case of `COc1ccc(-n2nnnc2Nc2ccc(Br)cc2)cc1`, the MIC in [1] is 2 µg/mL; in the data set on Escherichia coli, > 256 µg/mL; in the data set on Mycobacterium kansasii it was 512 µg/mL; in data set [5] it was > 256 µg/mL; in the data set on Staphylococcus aureus, > 256 µg/mL; in the data set with Klebsiella pneumoniae, > 256 µg/mL. The MIC was > 256 µg/mL in the data set with Proteus vulgaris; 0.5 µg/mL in data set [8]; 0.25 µg/mL in data set [9]; 0.25 µg/mL in data set [10]; 0.5 µg/mL in data set [11]. In addition, the “fractional inhibitory concentration index (FICI)” value was 0.5 in data set [2], 0.5 in data set [3] and 0.375 in data set [4]. Moreover, the IC50 with HaCaT [6] amounted to 131 µM. For the same compound, the Activity result in the data set with Caco-2 was “Non-Toxic”; in the data set on HaCaT [7], 7.25%; in the data set with HaCaT [12] it was “Non-Toxic”. Further, the “fold change (FC)” value in data set [13] and in data set [14] was 4 throughout.
